Measurements from ChEMBL document CHEMBL4257484, “Membrane-active antimicrobial poly(amino-modified alkyl) β-cyclodextrins synthesized via click reactions” (Medchemcomm, 2018).
Converted amounts (≈) assume the structure as drawn. Bridge positions count the residues as written; N and C are the ends. Square brackets hold non-standard residues; d marks the D form. Peptide text beside a SMILES is read from it. * marks the point of attachment. Octanoyl(6-Me) = CCC(C)CCCCC(=O)*; Orn = NCCC[C@H](N)C(=O)O; Dab = NCC[C@H](N)C(=O)O

What was measured:
Enterococcus faecalis [1] = assay: Antibacterial activity against drug-resistant Enterococcus faecalis MS29030 after 18 to 20 hrs by agar dilution method; assay type: functional
Outline: (§1)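 Agar dilution per CLSI. Overnight broth cultures were diluted 100-fold, and one loopful (about 10^5 to 10^4 CFU) was spotted onto agar plates containing the CD. Growth was scored after 18–20 h at 37 °C. MIC values are in µM.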

[2] = Hemolytic activity in rabbit RBC at 20 uM after 20 mins relative to control; assay type: ADME, cell-based, Oryctolagus cuniculus, Erythrocyte; details: rabbit red blood cells (erythrocytes), read-out: Activity
Outline: (§2)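 Rabbit erythrocytes suspended in 150 mM NaCl/10 mM Hepes-NaOH, pH 7.4, at 0.5% hematocrit (final) and incubated with compound at 37 °C. The table footnote gives 20 min; the methods section gives 30 min. Hemolysis was read as absorbance at 540 nm, with 50 µM lysolecithin defining 100% hemolysis.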

[3] = Hemolytic activity in rabbit RBC at 10 uM after 20 mins relative to control; assay type: ADME, cell-based, Oryctolagus cuniculus, Erythrocyte; details: rabbit red blood cells (erythrocytes), read-out: Activity; outline: as §2
[4] = Hemolytic activity in rabbit RBC at 5 uM after 20 mins relative to control; assay type: ADME, cell-based, Oryctolagus cuniculus, Erythrocyte; details: rabbit red blood cells (erythrocytes), read-out: Activity; outline: as §2
Bacillus subtilis = assay: Antibacterial activity against drug-sensitive Bacillus subtilis 168 after 20 hrs by liquid microdilution method; assay type: functional; details: subsp. subtilis str. 168, 20 h
Outline: (§3)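 Two-fold serial dilutions of compound in Mueller–Hinton broth, inoculated with 1 × 10^4 cells and cultured at 37 °C for 20 h in microtiter wells.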

Escherichia coli = assay: Antibacterial activity against drug-sensitive Escherichia coli K-12 W3110 after 20 hrs by liquid microdilution method; assay type: functional; details: K-12 substr. W3110, 20 h; outline: as §3
[5] = Lipophilicity, log P of the compound; assay type: physicochemical; details: octanol/water
Streptococcus agalactiae = assay: Antibacterial activity against drug-resistant Streptococcus agalactiae B1 after 18 to 20 hrs by agar dilution method; assay type: functional; outline: as §1
Staphylococcus aureus [6] = assay: Antibacterial activity against methicillin-sensitive Staphylococcus aureus FDA 209P after 20 hrs by liquid microdilution method; assay type: functional; outline: as §3
[7] = Hemolytic activity in rabbit RBC at 50 uM after 20 mins relative to control; assay type: ADME, cell-based, Oryctolagus cuniculus, Erythrocyte; details: rabbit red blood cells (erythrocytes), read-out: Activity; outline: as §2
Salmonella typhimurium = assay: Antibacterial activity against drug-sensitive Salmonella typhimurium LT2 after 20 hrs by liquid microdilution method; assay type: functional, Salmonella enterica subsp. enterica serovar Typhimurium; details: Salmonella enterica, LT2, 20 h; outline: as §3
[8] = Hemolytic activity in rabbit RBC at 2 uM after 20 mins relative to control; assay type: ADME, cell-based, Oryctolagus cuniculus, Erythrocyte; details: rabbit red blood cells (erythrocytes), read-out: Activity; outline: as §2
Staphylococcus aureus [9] = assay: Antibacterial activity against methicillin-resistant Staphylococcus aureus MS29202 after 18 to 20 hrs by agar dilution method; assay type: functional; outline: as §1
Enterococcus faecium = assay: Antibacterial activity against drug-resistant Enterococcus faecium MS29120 after 18 to 20 hrs by agar dilution method; assay type: functional; outline: as §1
Enterococcus faecalis [10] = assay: Antibacterial activity against vancomycin-resistant Enterococcus faecalis MS29016 after 18 to 20 hrs by agar dilution method; assay type: functional; outline: as §1
[11] = Hemolytic activity in rabbit RBC at 1 uM after 20 mins relative to control; assay type: ADME, cell-based, Oryctolagus cuniculus, Erythrocyte; details: rabbit red blood cells (erythrocytes), read-out: Activity; outline: as §2
Pseudomonas aeruginosa = assay: Antibacterial activity against drug-sensitive Pseudomonas aeruginosa PAO1 after 20 hrs by liquid microdilution method; assay type: functional; details: PAO1, 20 h; outline: as §3

Structure (SMILES)	MIC (Enterococcus faecalis [1])	hemolysis at 20 min, 20 µM [2]	hemolysis at 20 min, 10 µM [3]	hemolysis at 20 min, 5 µM [4]	MIC (Bacillus subtilis)	MIC (Escherichia coli)	logP [5]	MIC (Streptococcus agalactiae)	MIC (Staphylococcus aureus [6])	hemolysis at 20 min, 50 µM [7]	MIC (Salmonella typhimurium)	hemolysis at 20 min, 2 µM [8]	MIC (Staphylococcus aureus [9])	MIC (Enterococcus faecium)	MIC (Enterococcus faecalis [10])	hemolysis at 20 min, 1 µM [11]	MIC (Pseudomonas aeruginosa)
O[C@@H]1[C@@H](O)[C@H]2O[C@H]3[C@H](O)[C@@H](O)[C@@H](O[C@H]4[C@H](O)[C@@H](O)[C@@H](O[C@H]5[C@H](O)[C@@H](O)[C@@H](O[C@H]6[C@H](O)[C@@H](O)[C@@H](O[C@H]7[C@H](O)[C@@H](O)[C@@H](O[C@H]8[C@H](O)[C@@H](O)[C@@H](O[C@@H]1[C@@H](Cn1cc(CNCC9CCCC9)nn1)O2)O[C@@H]8Cn1cc(CNCC2CCCC2)nn1)O[C@@H]7Cn1cc(CNCC2CCCC2)nn1)O[C@@H]6Cn1cc(CNCC2CCCC2)nn1)O[C@@H]5Cn1cc(CNCC2CCCC2)nn1)O[C@@H]4Cn1cc(CNCC2CCCC2)nn1)O[C@@H]3Cn1cc(CNCC2CCCC2)nn1	> 42 µM	2%	1%	1%	21 µM (≈ 47.7 µg/mL)	21 µM (≈ 47.7 µg/mL)	-0.58	10 µM (≈ 22.7 µg/mL)	1 to 5 µM (≈ 2.27 to 11.4 µg/mL)	8%	> 42 µM	1%	21 µM (≈ 47.7 µg/mL)	21 µM (≈ 47.7 µg/mL)	> 42 µM	2%	> 42 µM
O[C@@H]1[C@@H](O)[C@H]2O[C@H]3[C@H](O)[C@@H](O)[C@@H](O[C@H]4[C@H](O)[C@@H](O)[C@@H](O[C@H]5[C@H](O)[C@@H](O)[C@@H](O[C@H]6[C@H](O)[C@@H](O)[C@@H](O[C@H]7[C@H](O)[C@@H](O)[C@@H](O[C@H]8[C@H](O)[C@@H](O)[C@@H](O[C@@H]1[C@@H](Cn1cc(CNCCc9ccccc9)nn1)O2)O[C@@H]8Cn1cc(CNCCc2ccccc2)nn1)O[C@@H]7Cn1cc(CNCCc2ccccc2)nn1)O[C@@H]6Cn1cc(CNCCc2ccccc2)nn1)O[C@@H]5Cn1cc(CNCCc2ccccc2)nn1)O[C@@H]4Cn1cc(CNCCc2ccccc2)nn1)O[C@@H]3Cn1cc(CNCCc2ccccc2)nn1	40 µM (≈ 97 µg/mL)	23%	12%	7%	3 µM (≈ 7.27 µg/mL)	10 µM (≈ 24.2 µg/mL)	-0.13	10 µM (≈ 24.2 µg/mL)	3 to 5 µM (≈ 7.27 to 12.1 µg/mL)	40%	10 µM (≈ 24.2 µg/mL)	3%	20 µM (≈ 48.5 µg/mL)	20 µM (≈ 48.5 µg/mL)	40 µM (≈ 97 µg/mL)	3%	10 µM (≈ 24.2 µg/mL)
NC(Cc1ccccc1)c1cn(C[C@H]2O[C@@H]3O[C@H]4[C@H](O)[C@@H](O)[C@@H](O[C@H]5[C@H](O)[C@@H](O)[C@@H](O[C@H]6[C@H](O)[C@@H](O)[C@@H](O[C@H]7[C@H](O)[C@@H](O)[C@@H](O[C@H]8[C@H](O)[C@@H](O)[C@@H](O[C@H]9[C@H](O)[C@@H](O)[C@@H](O[C@H]2[C@H](O)[C@H]3O)O[C@@H]9Cn2cc(C(N)Cc3ccccc3)nn2)O[C@@H]8Cn2cc(C(N)Cc3ccccc3)nn2)O[C@@H]7Cn2cc(C(N)Cc3ccccc3)nn2)O[C@@H]6Cn2cc(C(N)Cc3ccccc3)nn2)O[C@@H]5Cn2cc(C(N)Cc3ccccc3)nn2)O[C@@H]4Cn2cc(C(N)Cc3ccccc3)nn2)nn1 (stereo not given in full)	> 41 µM	4%	6%	3%	5 µM (≈ 11.6 µg/mL)	21 µM (≈ 48.9 µg/mL)	-0.67	21 µM (≈ 48.9 µg/mL)	21 µM (≈ 48.9 µg/mL)	4%	> 41 µM	4%	41 µM (≈ 95.4 µg/mL)	21 µM (≈ 48.9 µg/mL)	> 41 µM	5%	> 41 µM
NC(CC1CCCCC1)c1cn(C[C@H]2O[C@@H]3O[C@H]4[C@H](O)[C@@H](O)[C@@H](O[C@H]5[C@H](O)[C@@H](O)[C@@H](O[C@H]6[C@H](O)[C@@H](O)[C@@H](O[C@H]7[C@H](O)[C@@H](O)[C@@H](O[C@H]8[C@H](O)[C@@H](O)[C@@H](O[C@H]9[C@H](O)[C@@H](O)[C@@H](O[C@H]2[C@H](O)[C@H]3O)O[C@@H]9Cn2cc(C(N)CC3CCCCC3)nn2)O[C@@H]8Cn2cc(C(N)CC3CCCCC3)nn2)O[C@@H]7Cn2cc(C(N)CC3CCCCC3)nn2)O[C@@H]6Cn2cc(C(N)CC3CCCCC3)nn2)O[C@@H]5Cn2cc(C(N)CC3CCCCC3)nn2)O[C@@H]4Cn2cc(C(N)CC3CCCCC3)nn2)nn1 (stereo not given in full)	40 µM (≈ 94.8 µg/mL)	117%	107%	89%	3 µM (≈ 7.11 µg/mL)	10 µM (≈ 23.7 µg/mL)	-0.35	20 µM (≈ 47.4 µg/mL)	10 µM (≈ 23.7 µg/mL)	118%	10 µM (≈ 23.7 µg/mL)	31%	20 µM (≈ 47.4 µg/mL)	20 µM (≈ 47.4 µg/mL)	20 µM (≈ 47.4 µg/mL)	13%	20 µM (≈ 47.4 µg/mL)
NC(CCc1ccccc1)c1cn(C[C@H]2O[C@@H]3O[C@H]4[C@H](O)[C@@H](O)[C@@H](O[C@H]5[C@H](O)[C@@H](O)[C@@H](O[C@H]6[C@H](O)[C@@H](O)[C@@H](O[C@H]7[C@H](O)[C@@H](O)[C@@H](O[C@H]8[C@H](O)[C@@H](O)[C@@H](O[C@H]9[C@H](O)[C@@H](O)[C@@H](O[C@H]2[C@H](O)[C@H]3O)O[C@@H]9Cn2cc(C(N)CCc3ccccc3)nn2)O[C@@H]8Cn2cc(C(N)CCc3ccccc3)nn2)O[C@@H]7Cn2cc(C(N)CCc3ccccc3)nn2)O[C@@H]6Cn2cc(C(N)CCc3ccccc3)nn2)O[C@@H]5Cn2cc(C(N)CCc3ccccc3)nn2)O[C@@H]4Cn2cc(C(N)CCc3ccccc3)nn2)nn1 (stereo not given in full)	40 µM (≈ 97 µg/mL)	94%	47%	17%	5 µM (≈ 12.1 µg/mL)	20 µM (≈ 48.5 µg/mL)	-0.25	20 µM (≈ 48.5 µg/mL)	20 µM (≈ 48.5 µg/mL)	113%	> 40 µM	6%	20 µM (≈ 48.5 µg/mL)	20 µM (≈ 48.5 µg/mL)	40 µM (≈ 97 µg/mL)	4%	> 40 µM
CCC(C)CCCCC(=O)N[C@@H](CCN)C(=O)N[C@H](C(=O)N[C@@H](CCN)C(=O)N[C@H]1CCNC(=O)[C@H]([C@@H](C)O)NC(=O)[C@H](CCN)NC(=O)[C@H](CCN)NC(=O)[C@H](CC(C)C)NC(=O)[C@@H](Cc2ccccc2)NC(=O)[C@H](CCN)NC1=O)[C@@H](C)O (stereo not given in full) ({Octanoyl(6-Me)}-[Dab]T[Dab][Dab][Dab][dF]L[Dab][Dab]T; lactam 4-C)	–	–	–	–	6 µM (≈ 7.22 µg/mL)	1 µM (≈ 1.2 µg/mL)	–	–	23 µM (≈ 27.7 µg/mL)	–	1 µM (≈ 1.2 µg/mL)	–	–	–	–	–	1 µM (≈ 1.2 µg/mL)
CC(C)C[C@@H]1NC(=O)[C@H](CCCN)NC(=O)[C@H](C(C)C)NC(=O)[C@@H]2CCCN2C(=O)[C@@H](Cc2ccccc2)NC(=O)[C@H](CC(C)C)NC(=O)[C@H](CCCN)NC(=O)[C@H](C(C)C)NC(=O)[C@@H]2CCCN2C(=O)[C@@H](Cc2ccccc2)NC1=O (cyclo(V[Orn]L[dF]PV[Orn]L[dF]P))	–	–	–	–	–	28 µM (≈ 32 µg/mL)	–	–	7 µM (≈ 7.99 µg/mL)	–	–	–	–	–	–	–	56 µM (≈ 63.9 µg/mL)
O[C@@H]1[C@@H](O)[C@H]2O[C@H]3[C@H](O)[C@@H](O)[C@@H](O[C@H]4[C@H](O)[C@@H](O)[C@@H](O[C@H]5[C@H](O)[C@@H](O)[C@@H](O[C@H]6[C@H](O)[C@@H](O)[C@@H](O[C@H]7[C@H](O)[C@@H](O)[C@@H](O[C@H]8[C@H](O)[C@@H](O)[C@@H](O[C@@H]1[C@@H](Cn1cc(CNCC9CC9)nn1)O2)O[C@@H]8Cn1cc(CNCC2CC2)nn1)O[C@@H]7Cn1cc(CNCC2CC2)nn1)O[C@@H]6Cn1cc(CNCC2CC2)nn1)O[C@@H]5Cn1cc(CNCC2CC2)nn1)O[C@@H]4Cn1cc(CNCC2CC2)nn1)O[C@@H]3Cn1cc(CNCC2CC2)nn1	–	0%	0%	0%	> 45 µM	> 45 µM	-1.4	–	> 45 µM	0%	> 45 µM	0%	–	–	–	0%	> 45 µM
